In ChEMBL document CHEMBL4196178, “Structure-Based Drug Design of Potent Pyrazole Derivatives against Rhinovirus Replication” (J Med Chem, 2018):
The source made the active and inactive calls. The calls are words filed in the database; no cut-off is given here.

Experiments:
[1] = target: T1, VP1 capsid protein (Human rhinovirus sp.) (UniProt Q7T664); assay: Inhibition of capsid of VP1 C199W mutant harboring Rhinovirus B14 assessed as reduction of virus induced cytopathic effect at 1 times EC50 concentration after 4th passage measured after 3 days by MTS assay
T1 sequence (whole entry): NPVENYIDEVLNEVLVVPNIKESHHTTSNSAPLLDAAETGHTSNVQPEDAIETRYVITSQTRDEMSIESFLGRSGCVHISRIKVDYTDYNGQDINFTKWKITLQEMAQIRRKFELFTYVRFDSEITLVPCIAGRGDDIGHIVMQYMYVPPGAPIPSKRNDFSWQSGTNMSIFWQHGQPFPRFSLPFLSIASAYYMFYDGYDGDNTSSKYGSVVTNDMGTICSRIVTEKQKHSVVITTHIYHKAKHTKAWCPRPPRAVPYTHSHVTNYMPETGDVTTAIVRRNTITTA

[2] = target: T1, VP1 capsid protein (Human rhinovirus sp.); assay: Inhibition of Rhinovirus B14 capsid infected in human HeLa Rh cells assessed as number of wells with full cytopathic effect at 2 times EC50 concentration after 4th passage measured after 3 days by MTS assay relative to control; assay type: cell-based; design: scale not given: the % may be the effect or the level left
Procedure, shortened: (§1)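 Confluent HeLa cells were infected with wild-type RV-B14 with compound present at 1x, 2x or 4x in vitro EC₅₀, n=4 wells. Supernatant was diluted 1:10 onto fresh HeLa cells with compound, for four passages. Value is percentage of wells with full CPE.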

[3] = target: T1, VP1 capsid protein (Human rhinovirus sp.); assay: Inhibition of Rhinovirus B14 capsid infected in human HeLa Rh cells assessed as number of wells with full cytopathic effect at EC50 concentration after 3rd passage measured after 3 days by MTS assay relative to control; assay type: cell-based; design: scale not given: the % may be the effect or the level left
Procedure, shortened: as §1

[4] = target: T1, VP1 capsid protein (Human rhinovirus sp.); assay: Inhibition of Rhinovirus B14 capsid infected in human HeLa Rh cells assessed as number of wells with full cytopathic effect at 2 times EC50 concentration after 2nd passage measured after 3 days by MTS assay relative to control; assay type: cell-based; design: scale not given: the % may be the effect or the level left
Procedure, shortened: as §1

[5] = target: T1, VP1 capsid protein (Human rhinovirus sp.); assay: Inhibition of Rhinovirus B14 capsid infected in human HeLa Rh cells assessed as number of wells with full cytopathic effect at 4 times EC50 concentration after 1st passage measured after 3 days by MTS assay relative to control; assay type: cell-based; design: scale not given: the % may be the effect or the level left
Procedure, shortened: as §1

rhinovirus B14 [6] = assay: Antiviral activity against Rhinovirus B14 infected in human HeLa Rh cells assessed as reduction in viral replication at 1 uM administered at >= 2 hrs post infection measured after 8 hrs post infection by RT-qPCR analysis; assay type: functional, organism-based
Procedure, shortened: (§2)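 HeLa Rh cells adhered overnight, then given 1 µM compound 2 h before, at, or 2, 4 or 6 h after RV-B14 infection. Untreated infected cells served as controls. Cells lysed at 8 h post-infection, DNases heat-inactivated at 75 °C for 15 min. Intracellular viral RNA measured by SYBR one-step qRT-PCR against a gBlock standard series, reported as genome equivalents per sample.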

[7] = target: T1, VP1 capsid protein (Human rhinovirus sp.); assay: Inhibition of Rhinovirus B14 capsid infected in human HeLa Rh cells assessed as number of wells with full cytopathic effect at 4 times EC50 concentration after 4th passage measured after 3 days by MTS assay relative to control; assay type: cell-based; design: scale not given: the % may be the effect or the level left
Procedure, shortened: as §1

[8] = target: T1, VP1 capsid protein (Human rhinovirus sp.); assay: Inhibition of Rhinovirus B14 capsid infected in human HeLa Rh cells assessed as number of wells with full cytopathic effect at EC50 concentration after 2nd passage measured after 3 days by MTS assay relative to control; assay type: cell-based; design: scale not given: the % may be the effect or the level left
Procedure, shortened: as §1

[9] = target: T1, VP1 capsid protein (Human rhinovirus sp.); assay: Inhibition of capsid of VP1 V191E mutant harboring Rhinovirus B14 assessed as reduction of virus induced cytopathic effect at 2 times EC50 concentration after 4th passage measured after 3 days by MTS assay
[10] = Selectivity index, ratio of CC50 for human HeLa Rh cells to EC50 for Rhinovirus B14 capsid infected in human HeLa Rh cells; assay type: toxicity, cell-based; details: read-out: Ratio CC50/EC50
Procedure, shortened: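 SI = CC₅₀/EC₅₀ for RV-B14 in HeLa Rh cells, both from the same 3-day 35 °C MTS CPE assay. CC₅₀ was obtained by light-microscope scoring of compound-treated uninfected cells, and EC₅₀ from MTS dose-response. Both values were derived by logarithmic interpolation and reported as median ± median absolute deviation.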

[11] = target: T1, VP1 capsid protein (Human rhinovirus sp.); assay: Inhibition of Rhinovirus B14 capsid infected in human HeLa Rh cells assessed as number of wells with full cytopathic effect at EC50 concentration after 1st passage measured after 3 days by MTS assay relative to control; assay type: cell-based; design: scale not given: the % may be the effect or the level left
Procedure, shortened: as §1

rhinovirus B14 [12] = assay: Inhibition of Rhinovirus B14 capsid infected in human HeLa Rh cells assessed as number of wells with full cytopathic effect at 4 times EC50 concentration after 2nd passage measured after 3 days by MTS assay relative to control; assay type: functional; design: scale not given: the % may be the effect or the level left
Procedure, shortened: as §1

[13] = target: T1, VP1 capsid protein (Human rhinovirus sp.); assay: Inhibition of Rhinovirus B14 capsid infected in human HeLa Rh cells assessed as number of wells with full cytopathic effect at 2 times EC50 concentration after 1st passage measured after 3 days by MTS assay relative to control; assay type: cell-based; design: scale not given: the % may be the effect or the level left
Procedure, shortened: as §1

[14] = Cytotoxicity against human HeLa Rh cells assessed as reduction in cell viability after 3 days by MTS assay; assay type: cell-based
[15] = target: T1, VP1 capsid protein (Human rhinovirus sp.); assay: Inhibition of Rhinovirus B14 capsid infected in human HeLa Rh cells assessed as number of wells with full cytopathic effect at 4 times EC50 concentration after 3rd passage measured after 3 days by MTS assay relative to control; assay type: cell-based; design: scale not given: the % may be the effect or the level left
Procedure, shortened: as §1

[16] = target: T1, VP1 capsid protein (Human rhinovirus sp.); assay: Inhibition of Rhinovirus B14 capsid infected in human HeLa Rh cells assessed as number of wells with full cytopathic effect at EC50 concentration after 4th passage measured after 3 days by MTS assay relative to control; assay type: cell-based; design: scale not given: the % may be the effect or the level left
Procedure, shortened: as §1

[17] = target: T1, VP1 capsid protein (Human rhinovirus sp.); assay: Inhibition of capsid of VP1 A150V mutant harboring Rhinovirus B14 assessed as reduction of virus induced cytopathic effect at 2 times EC50 concentration after 4th passage measured after 3 days by MTS assay
Procedure, shortened: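 After four passages of RV-B14 on HeLa cells with compound at 1x, 2x or 4x in vitro EC₅₀ (supernatant transferred 1:10 each passage), virus harvested at passage 4 was sequenced for the VP1 region by Sanger sequencing.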

[18] = target: T1, VP1 capsid protein (Human rhinovirus sp.); assay: Inhibition of Rhinovirus B14 capsid infected in human HeLa Rh cells assessed as reduction in viral replication at 1 uM administered 2 hrs before infection measured after 8 hrs post infection by RT-qPCR analysis; assay type: cell-based
Procedure, shortened: as §2

[19] = target: T1, VP1 capsid protein (Human rhinovirus sp.); assay: Inhibition of Rhinovirus B14 capsid infected in human HeLa Rh cells assessed as number of wells with full cytopathic effect at 2 times EC50 concentration after 3rd passage measured after 3 days by MTS assay relative to control; assay type: cell-based; design: scale not given: the % may be the effect or the level left
Procedure, shortened: as §1

rhinovirus B14 [20] = assay: Antiviral activity against Rhinovirus B14 infected in human HeLa Rh cells assessed as reduction in viral replication at 1 uM administered at the time of infection measured after 8 hrs post infection by RT-qPCR analysis; assay type: functional, organism-based
Procedure, shortened: as §2

[21] = target: T1, VP1 capsid protein (Human rhinovirus sp.); assay: Inhibition of capsid of VP1 A150V mutant harboring Rhinovirus B14 assessed as reduction of virus induced cytopathic effect at 4 times EC50 concentration after 4th passage measured after 3 days by MTS assay

For Cn1cc(-c2ccc(CC(O)c3ccc(-n4cccn4)cc3)c([N+](=O)[O-])c2)cn1 (racemic), the inhibition [1] was “Active”, the Activity [2] was 50% and the Activity [3] was 50%. For the same compound, the Activity [4] was 0%, the Activity [5] was 0% and the Activity (rhinovirus B14 [6]) was “inactive”. For the same compound, the Activity [7] was 0%, the Activity [8] was 0% and the inhibition [9] was “inactive”. The selectivity ratio [10] was 1240 to 5000, the Activity [11] was 0% and the Activity (rhinovirus B14 [12]) was 0%. It also gave an Activity [13] of 0%, a CC50 at 72 h [14] of 247 to 1000 µM and an Activity [15] of 0%. The Activity [16] was 50%, the inhibition [17] was “Active” and the inhibition [18] was “Active”. For the same compound, the Activity [19] was 0%, the Activity (rhinovirus B14 [20]) was “Active” and the inhibition [21] was “inactive”.
